{
  "source": "paper PMC9830076",
  "about": "(International Journal of Nanomedicine, 2023)",
  "note": "Where a name gives a salt, the structure may show the parent alone.",
  "data": [
    {"system": "Caco-2 cells", "assay": "Endocytosis and intracellular trafficking mechanism with pathway inhibitors", "assay_type": "cell-based", "settings": "100 μM 6-MPNs, 0.5 h, intracellular 6-MP by HPLC", "summary_of_the_method": "(§1)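 Caco-2 cells in 12-well plates at 1×10^5 cells/mL, grown to 90% confluency, preincubated 0.5 h with inhibitors, PBS-washed ×3. Endocytosis inhibitors (MβCD, genistein, EIPA, Cyt D, CPZ, dynasore) co-incubated with 100 μM test nanoparticles or crystals, 37°C, 0.5 h. Trafficking inhibitors (BFA, monensin, Baf-A1, nocodazole) with 200 μM, 37°C, 2 h. Inhibitor levels as in preincubation; intracellular 6-MP by HPLC.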", "values": [
      {"molecule": "O=c1c(-c2ccc(O)cc2)coc2cc(O)cc(O)c12", "note": "[Genistein, genistein]", "effect of endocytosis inhibitor on the internalization of 6-MPNs": "less influence"},
      {"molecule": "C=C1[C@@H](C)[C@H]2[C@H](Cc3ccccc3)NC(=O)[C@]23[C@H](OC(C)=O)/C=C/[C@@](C)(O)C(=O)[C@@H](C)C/C=C/[C@H]3[C@@H]1O", "note": "[Cyt D, cytochalasin D]", "effect of endocytosis inhibitor on the internalization of 6-MPNs": "less influence"},
      {"molecule": "O=C(N/N=C/c1ccc(O)c(O)c1)c1cc2ccccc2cc1O", "note": "[Dynasore, dynasore]", "effect of endocytosis inhibitor on the internalization of 6-MPNs": "obviously reduced"},
      {"molecule": "Methyl-beta-cyclodextrin [MβCD]", "effect of endocytosis inhibitor on the internalization of 6-MPNs": "obviously reduced"},
      {"molecule": "CCN(c1nc(N)c(C(=O)NC(=N)N)nc1Cl)C(C)C", "note": "[EIPA, ethyl-isopropyl-amiloride]", "effect of endocytosis inhibitor on the internalization of 6-MPNs": "obviously reduced"},
      {"molecule": "CN(C)CCCN1c2ccccc2Sc2ccc(Cl)cc21", "note": "[CPZ, chlorpromazine hydrochloride]", "effect of endocytosis inhibitor on the internalization of 6-MPNs": "less influence"}
    ]},
    {"system": "Caco-2 cells", "assay": "Endocytosis and intracellular trafficking mechanism with pathway inhibitors", "assay_type": "cell-based", "settings": "200 μM 6-MPNs, 2 h", "summary_of_the_method": "as §1", "values": [
      {"molecule": "CO/C1=C\\C(C)=C\\[C@@H](C)[C@@H](O)[C@@H](C)C/C(C)=C/C=C/[C@H](OC)[C@@H]([C@@H](C)[C@@H](O)[C@H](C)[C@@]2(O)C[C@@H](O)[C@H](C)[C@@H](C(C)C)O2)OC1=O", "note": "[Bafilomycin A1]", "effect of intracellular transport inhibitor on the content of intracellular 6-MP": "significantly enhanced"},
      {"molecule": "CC[C@@]1([C@@H]2O[C@@H]([C@H]3O[C@@](O)(CO)[C@H](C)C[C@@H]3C)C[C@@H]2C)CC[C@H]([C@]2(C)CC[C@]3(C[C@H](O)[C@@H](C)[C@@H]([C@@H](C)[C@@H](OC)[C@H](C)C(=O)O)O3)O2)O1", "note": "[Monensin]", "effect of intracellular transport inhibitor on the content of intracellular 6-MP": "significantly enhanced"},
      {"molecule": "COC(=O)Nc1nc2ccc(C(=O)c3cccs3)cc2[nH]1", "note": "[Nocodazole, nocodazole]", "effect of intracellular transport inhibitor on the content of intracellular 6-MP": "significantly enhanced"},
      {"molecule": "C[C@H]1CCC/C=C/[C@@H]2C[C@H](O)C[C@H]2[C@H](O)/C=C/C(=O)O1", "note": "[Brefeldin A]", "effect of intracellular transport inhibitor on the content of intracellular 6-MP": "significantly enhanced"}
    ]},
    {"molecular_target": "T1, MRP4 transporter (Homo sapiens, UniProt O15439)", "T1 sequence (O15439 1-1325)": "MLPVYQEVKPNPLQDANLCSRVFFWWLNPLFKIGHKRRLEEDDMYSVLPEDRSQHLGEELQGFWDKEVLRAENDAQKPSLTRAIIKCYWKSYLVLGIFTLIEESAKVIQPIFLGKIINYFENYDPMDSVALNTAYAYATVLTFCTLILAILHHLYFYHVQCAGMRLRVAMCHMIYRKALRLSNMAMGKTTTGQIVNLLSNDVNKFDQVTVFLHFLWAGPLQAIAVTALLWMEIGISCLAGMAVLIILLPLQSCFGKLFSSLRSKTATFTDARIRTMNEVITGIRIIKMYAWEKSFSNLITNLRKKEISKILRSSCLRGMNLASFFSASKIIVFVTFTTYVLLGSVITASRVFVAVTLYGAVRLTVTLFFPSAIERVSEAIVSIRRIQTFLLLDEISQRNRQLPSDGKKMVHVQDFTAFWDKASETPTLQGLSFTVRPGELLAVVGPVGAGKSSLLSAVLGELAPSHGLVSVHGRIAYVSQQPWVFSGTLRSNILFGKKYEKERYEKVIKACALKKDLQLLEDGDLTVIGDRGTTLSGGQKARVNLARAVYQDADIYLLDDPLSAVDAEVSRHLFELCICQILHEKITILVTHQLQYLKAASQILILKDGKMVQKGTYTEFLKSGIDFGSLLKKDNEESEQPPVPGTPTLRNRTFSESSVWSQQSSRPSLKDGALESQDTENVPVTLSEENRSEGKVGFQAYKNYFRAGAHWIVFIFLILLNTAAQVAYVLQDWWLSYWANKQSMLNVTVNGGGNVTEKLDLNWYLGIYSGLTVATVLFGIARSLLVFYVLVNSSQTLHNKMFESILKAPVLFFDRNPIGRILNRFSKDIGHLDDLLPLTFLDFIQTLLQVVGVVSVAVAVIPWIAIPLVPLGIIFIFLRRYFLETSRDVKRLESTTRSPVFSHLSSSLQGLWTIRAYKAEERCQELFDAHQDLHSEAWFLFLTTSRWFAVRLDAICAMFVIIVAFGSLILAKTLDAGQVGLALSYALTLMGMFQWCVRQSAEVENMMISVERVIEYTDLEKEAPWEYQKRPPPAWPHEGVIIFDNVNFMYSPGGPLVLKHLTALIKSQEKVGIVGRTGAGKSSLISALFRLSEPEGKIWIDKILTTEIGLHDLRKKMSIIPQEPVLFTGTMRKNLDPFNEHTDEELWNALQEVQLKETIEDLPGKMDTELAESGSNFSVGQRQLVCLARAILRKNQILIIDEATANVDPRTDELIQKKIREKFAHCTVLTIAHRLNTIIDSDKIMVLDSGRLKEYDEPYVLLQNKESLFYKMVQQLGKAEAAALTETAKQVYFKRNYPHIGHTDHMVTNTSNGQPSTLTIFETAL", "assay": "Effect of MRP4 transporter", "assay_type": "cell-based", "settings": "Caco-2 cells, indomethacin 30 μM, 100 μM 6-MPNs or 6-MPCs, 2 h", "summary_of_the_method": "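Caco-2 cells grown in 6-well plates to 90% confluency, preincubated 0.5 h at 37°C with 30 μM indomethacin (MRP4 inhibitor), PBS-washed ×3, then exposed 2 h to 100 μM test nanoparticles or crystals plus 30 μM indomethacin; controls without indomethacin. Cells PBS-washed and RIPA/1% PMSF-lysed; 6-MP in lysate by HPLC, total protein by BCA.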", "values": [
      {"molecule": "COc1ccc2c(c1)c(CC(=O)O)c(C)n2C(=O)c1ccc(Cl)cc1", "note": "[indomethacin]", "effect on intracellular accumulation of 6-MP": "increased"}
    ]},
    {"system": "not given", "assay": "not given", "settings": "low solubility and high permeability; cited from earlier work", "values": [
      {"molecule": "Sc1ncnc2nc[nH]c12", "note": "[6-MP, 6-Mercaptopurine]", "biopharmaceutic classification system (BCS) class": "class II"}
    ]}
  ]
}
